Experiment [1] concerns the target T1, Aldehyde dehydrogenase 1A1 (Homo sapiens) (UniProt P00352).
T1 sequence (whole entry): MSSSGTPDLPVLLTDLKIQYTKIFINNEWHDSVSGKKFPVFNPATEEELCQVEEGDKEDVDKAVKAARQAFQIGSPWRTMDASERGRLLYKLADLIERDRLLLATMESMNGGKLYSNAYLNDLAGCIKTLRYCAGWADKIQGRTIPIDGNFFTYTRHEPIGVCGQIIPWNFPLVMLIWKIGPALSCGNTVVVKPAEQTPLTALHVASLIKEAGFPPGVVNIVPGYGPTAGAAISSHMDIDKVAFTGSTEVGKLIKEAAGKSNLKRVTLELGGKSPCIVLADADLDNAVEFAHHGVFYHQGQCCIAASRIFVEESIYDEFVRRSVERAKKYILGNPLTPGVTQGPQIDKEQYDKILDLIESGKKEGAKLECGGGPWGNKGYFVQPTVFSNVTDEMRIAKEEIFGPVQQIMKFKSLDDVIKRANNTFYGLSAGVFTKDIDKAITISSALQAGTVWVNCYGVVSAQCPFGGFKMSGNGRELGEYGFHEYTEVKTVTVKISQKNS
The experiment in a line: Inhibition of human recombinant ALDH1A1 assessed as remaining enzyme activity at 25 uM pre-incubated for 5 mins before acetaldehyde addition by continuous spectrometric assay relative to control. Summed up:
(§1)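 Preliminary single-concentration screen at 25 μM against human recombinant ALDH1A1, ALDH1A2 and ALDH1A3, scored as residual enzyme activity versus control.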

The target in experiment [2] is T2, Retinal dehydrogenase 2 (Homo sapiens) (UniProt O94788).
T2 sequence (whole entry): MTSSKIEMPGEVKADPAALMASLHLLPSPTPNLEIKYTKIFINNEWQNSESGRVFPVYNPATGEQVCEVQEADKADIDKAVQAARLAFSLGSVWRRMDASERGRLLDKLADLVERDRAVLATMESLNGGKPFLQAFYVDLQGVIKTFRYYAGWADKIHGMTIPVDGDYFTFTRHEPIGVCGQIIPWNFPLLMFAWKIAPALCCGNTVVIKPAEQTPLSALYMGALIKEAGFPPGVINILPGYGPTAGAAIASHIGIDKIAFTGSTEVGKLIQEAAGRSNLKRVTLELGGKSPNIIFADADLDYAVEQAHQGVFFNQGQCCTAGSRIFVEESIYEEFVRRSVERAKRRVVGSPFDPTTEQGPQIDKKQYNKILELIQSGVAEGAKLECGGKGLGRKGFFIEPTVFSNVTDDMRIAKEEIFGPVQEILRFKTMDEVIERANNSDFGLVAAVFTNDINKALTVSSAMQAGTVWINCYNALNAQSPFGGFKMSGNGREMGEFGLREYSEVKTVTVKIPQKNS
As to the kind of experiment: Inhibition of human recombinant ALDH1A2 assessed as remaining enzyme activity at 25 uM pre-incubated for 5 mins before acetaldehyde addition by continuous spectrometric assay relative to control. Summed up:
as §1

The target of experiment [3] is T3, Retinaldehyde dehydrogenase 3 (Homo sapiens) (UniProt P47895).
T3 sequence (whole entry): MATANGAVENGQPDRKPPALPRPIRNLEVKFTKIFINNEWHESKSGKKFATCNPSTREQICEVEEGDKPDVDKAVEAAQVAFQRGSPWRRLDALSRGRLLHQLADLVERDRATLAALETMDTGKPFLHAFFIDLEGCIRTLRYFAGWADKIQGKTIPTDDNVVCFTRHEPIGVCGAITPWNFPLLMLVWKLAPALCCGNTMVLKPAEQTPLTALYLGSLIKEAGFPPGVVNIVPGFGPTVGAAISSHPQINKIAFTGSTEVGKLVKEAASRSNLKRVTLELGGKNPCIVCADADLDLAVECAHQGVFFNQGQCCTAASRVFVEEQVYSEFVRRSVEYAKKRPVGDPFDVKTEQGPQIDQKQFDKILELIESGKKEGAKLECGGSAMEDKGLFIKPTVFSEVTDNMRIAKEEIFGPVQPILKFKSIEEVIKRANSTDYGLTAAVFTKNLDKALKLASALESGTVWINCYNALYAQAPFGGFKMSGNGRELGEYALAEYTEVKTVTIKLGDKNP
The experiment in a line: Inhibition of human recombinant ALDH1A3 assessed as remaining enzyme activity at 25 uM pre-incubated for 5 mins before acetaldehyde addition by continuous spectrometric assay relative to control. Summed up: as §1

For experiment [4], the target named is T4, Aldehyde dehydrogenase 1A1 (Homo sapiens, UniProt P00352).
T4 sequence (P00352 whole entry): T1 sequence (whole entry)
As to the kind of experiment: Inhibition of human recombinant ALDH1A1 pre-incubated for 5 mins before acetaldehyde addition by continuous spectrometric assay relative to control. Summed up: (§2)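 IC50 is the concentration giving 50% inhibition of the human recombinant isoform. Compounds with no significant inhibition at 25 μM were listed as not active and had no IC50 determined.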

For experiment [5], the target named is T5, Retinaldehyde dehydrogenase 3 (Homo sapiens, UniProt P47895).
T5 sequence (P47895 whole entry): T3 sequence (whole entry)
The experiment in a line: Inhibition of human recombinant ALDH1A3 pre-incubated for 5 mins before acetaldehyde addition by continuous spectrometric assay relative to control. Summed up: as §2

The target in experiment [6] is T6, Retinal dehydrogenase 2 (Homo sapiens, UniProt O94788).
T6 sequence (O94788 whole entry): T2 sequence (whole entry)
As to the kind of experiment: Inhibition of human recombinant ALDH1A2 pre-incubated for 5 mins before acetaldehyde addition by continuous spectrometric assay relative to control. Summed up: as §2

Experiment [7] deals with T4, Aldehyde dehydrogenase 1A1. As to the kind of experiment: Competitive inhibition of human recombinant ALDH1A1 pre-incubated for 5 mins before acetaldehyde addition by continuous spectrometric assay relative to control.
Experiment [8] deals with T6, Retinal dehydrogenase 2. The experiment in a line: Competitive inhibition of human recombinant ALDH1A2 pre-incubated for 5 mins before acetaldehyde addition by continuous spectrometric assay relative to control.
In a further experiment the test system is U-87 MG. The experiment in a line: Antiproliferative activity against human U87MG cells assessed as reduction in cell vitality at 100 nM to 10 uM incubated for 72 hrs by MTT assay. The following applies: U-87MG ATCC. In kind it is functional, cell-based.
Experiment [9] concerns the target T5, Retinaldehyde dehydrogenase 3. The experiment in a line: Competitive inhibition of human recombinant ALDH1A3 pre-incubated for 5 mins before acetaldehyde addition by continuous spectrometric assay relative to control.

The source made the active and inactive calls. No cut-off for these calls is given here.

`COc1cccc(-c2cn3cccc(-c4ccc(-c5ccccc5)cc4)c3n2)c1`: the Activity in experiment [1], in experiment [2] and in [3] was 75 to 100% each time.
In the case of `Fc1ccc(-c2cccn3cc(-c4ccccc4)nc23)cc1`, the IC50 entry in [4] was “Not Active”; in experiment [5] it was 6 µM; on Retinal dehydrogenase 2 [6], “Not Active”. Moreover, the Activity in experiment [1] is 75 to 100%; in experiment [2], 25 to 50%; in experiment [3] it was 25 to 50%.
As to `COc1cccc(-c2cn3cccc(-c4ccc(F)cc4)c3n2)c1`, the IC50 result in [4] is “Not Active”; in experiment [5], 7.2 µM; on Retinal dehydrogenase 2 [6] it was “Not Active”. The Activity in experiment [1] lay within 75 to 100%; in [2], 25 to 50%; in experiment [3], 50 to 75%.
Consider `COc1ccc(-c2cn3cccc(-c4cc(OC)cc(OC)c4)c3n2)cc1`, for which the Activity in experiment [1], in experiment [2] and in experiment [3] was 75 to 100% each time.
Consider `O=C(COc1ccc(-c2cccn3cc(-c4ccccc4)nc23)cc1)c1ccccc1`, for which the Activity in experiment [1], in experiment [2] and in experiment [3] was 75 to 100% throughout.
For `CC(C)Cc1ccc(-c2cccn3cc(-c4ccccc4)nc23)cc1`, the Activity in experiment [1] was in the range of 50 to 75%; in experiment [2], 75 to 100%; in [3], 75 to 100%.
Consider `COc1cccc(-c2cn3cccc(-c4ccc(Cl)cc4)c3n2)c1`, for which the IC50 result is “Not Active” in experiment [4], 4.3 µM in [5] and “Not Active” at Retinal dehydrogenase 2 [6]. For the same compound, the Activity was 75 to 100% in experiment [1], 50 to 75% in [2] and 50 to 75% in experiment [3].
As to `Cc1ccc(-c2cn3cccc(-c4ccccc4)c3n2)cc1`, the results for the Activity in [1], in experiment [2] and in experiment [3] were 75 to 100%, 50 to 75% and 50 to 75%, respectively.
In the case of `Clc1ccc(-c2cccn3cc(-c4ccccc4)nc23)cc1`, the IC50 was found to be 168 µM in experiment [4] (read-out: IC50), 5.5 µM in experiment [5] and 27.6 µM at Retinal dehydrogenase 2 [6] (read-out: IC50). Further, the Activity in experiment [1] lay within 75 to 100%; in [2], 50 to 75%; in [3] it was 50 to 75%. Moreover, the Ki was determined as 168 µM in [7], 27.6 µM at Retinal dehydrogenase 2 [8] and 8.7 µM in experiment [9]. Moreover, in the experiment with U-87 MG, the result was Active.
Consider `c1ccc(-c2cn3cccc(-c4ccccc4)c3n2)cc1`, for which the results for the IC50 entry (in experiment [4]; in experiment [5]; on Retinal dehydrogenase 2 [6] (read-out: IC50)) were “Not Active”, 80.6 µM and 61.4 µM, respectively. The results for the Activity in experiment [1], in [2] and in experiment [3] were 75 to 100%, 50 to 75% and 50 to 75%, respectively.
Consider `COc1ccc(-c2cn3cccc(-c4ccc(-c5ccccc5)cc4)c3n2)cc1`, for which the Activity in experiment [1] was in the range of 50 to 75%; in experiment [2] it was 75 to 100%; in experiment [3], 75 to 100%.
As for `COc1cccc(-c2cn3cccc(-c4cc(OC)c(OC)c(OC)c4)c3n2)c1`, the Activity in [1], in experiment [2] and in [3] was 75 to 100% in each case.
`c1ccc(-c2ccc(-c3cccn4cc(-c5ccccc5)nc34)cc2)cc1`: the Activity in experiment [1], in experiment [2] and in [3] was 75 to 100% each time.
In the case of `COC(=O)c1ccc(-c2cccn3cc(-c4ccc(OC)cc4)nc23)cc1`, the Activity in [1] was 75 to 100%; in experiment [2], 75 to 100%; in experiment [3], 50 to 75%.
For `Cc1ccc(-c2cn3cccc(-c4ccc(Cl)cc4)c3n2)cc1`, the Activity in [1] was in the range of 75 to 100%; in experiment [2], 75 to 100%; in [3], 50 to 75%.
For `COC(=O)c1ccc(-c2cccn3cc(-c4ccccc4)nc23)cc1`, the IC50 entry in [4] was “Not Active”; in [5], 0.66 µM; at Retinal dehydrogenase 2 [6], “Not Active”. The Activity in experiment [1] lay in the range of 75 to 100%; in experiment [2], 25 to 50%; in experiment [3] it was 0 to 25%. Moreover, the Ki in experiment [7] was 79.5 µM; on Retinal dehydrogenase 2 [8], 0.92 µM; in experiment [9], 0.12 µM.
Turning to `COc1ccc(-c2cn3cccc(-c4ccc(F)cc4)c3n2)cc1`, the Activity in experiment [1], in [2] and in experiment [3] was 75 to 100% each time.
Regarding `COc1ccc(-c2cn3cccc(-c4ccc(Cl)cc4)c3n2)cc1`, the Activity in [1], in [2] and in experiment [3] was 75 to 100% each time.
For the compound `COc1ccc(-c2cn3cccc(-c4cc(OC)c(OC)c(OC)c4)c3n2)cc1`, the Activity in experiment [1], in experiment [2] and in [3] was 75 to 100% each time.
Regarding `Cc1ccc(-c2cn3cccc(-c4ccc(F)cc4)c3n2)cc1`, the Activity in [1] was in the range of 75 to 100%; in experiment [2], 50 to 75%; in [3], 75 to 100%.

Values taken from ChEMBL document CHEMBL4602736, “Progress in the Field of Aldehyde Dehydrogenase Inhibitors: Novel Imidazo[1,2-a]pyridines against the 1A Family” (ACS Med Chem Lett, 2020).
